Results published in ChEMBL document CHEMBL1147937, “Kinesin spindle protein (KSP) inhibitors. Part V: discovery of 2-propylamino-2,4-diaryl-2,5-dihydropyrroles as potent, water-soluble KSP inhibitors, and modulation of their basicity by beta-fluorination to overcome cellular efflux by P-glycoprotein” (Bioorg Med Chem Lett, 2007).

What was measured:
[1] = Partition coefficient, log P of the compound; assay type: physicochemical; conditions: octanol/water
[2] = Ratio of IC50 for human KBV1 cells to human KB31 cells after 16 hrs; assay type: cell-based; conditions: KBV1 cells and KB31 cells, read-out: Ratio IC50
How it was run: (§1)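 IC50 for induction of G2/M (mitotic) block was determined in two human epidermoid carcinoma lines: parental KB-3-1, which lacks Pgp, and KB-V-1. KB-V-1 was derived by culturing KB-3-1 with vinblastine and highly overexpresses Pgp. The MDR ratio is the quotient of the KB-V-1 IC50 over the KB-3-1 IC50.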

[3] = Dissociation constant, pKa of the compound; assay type: physicochemical
How it was run: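 Ionization constant measured with an automated pKa titrator; the value is the average of n = 3 determinations.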

[4] = molecular target: T1, Kinesin-like protein KIF11 (Homo sapiens, UniProt P52732); test: Inhibition of KSP
T1 sequence (P52732 whole entry): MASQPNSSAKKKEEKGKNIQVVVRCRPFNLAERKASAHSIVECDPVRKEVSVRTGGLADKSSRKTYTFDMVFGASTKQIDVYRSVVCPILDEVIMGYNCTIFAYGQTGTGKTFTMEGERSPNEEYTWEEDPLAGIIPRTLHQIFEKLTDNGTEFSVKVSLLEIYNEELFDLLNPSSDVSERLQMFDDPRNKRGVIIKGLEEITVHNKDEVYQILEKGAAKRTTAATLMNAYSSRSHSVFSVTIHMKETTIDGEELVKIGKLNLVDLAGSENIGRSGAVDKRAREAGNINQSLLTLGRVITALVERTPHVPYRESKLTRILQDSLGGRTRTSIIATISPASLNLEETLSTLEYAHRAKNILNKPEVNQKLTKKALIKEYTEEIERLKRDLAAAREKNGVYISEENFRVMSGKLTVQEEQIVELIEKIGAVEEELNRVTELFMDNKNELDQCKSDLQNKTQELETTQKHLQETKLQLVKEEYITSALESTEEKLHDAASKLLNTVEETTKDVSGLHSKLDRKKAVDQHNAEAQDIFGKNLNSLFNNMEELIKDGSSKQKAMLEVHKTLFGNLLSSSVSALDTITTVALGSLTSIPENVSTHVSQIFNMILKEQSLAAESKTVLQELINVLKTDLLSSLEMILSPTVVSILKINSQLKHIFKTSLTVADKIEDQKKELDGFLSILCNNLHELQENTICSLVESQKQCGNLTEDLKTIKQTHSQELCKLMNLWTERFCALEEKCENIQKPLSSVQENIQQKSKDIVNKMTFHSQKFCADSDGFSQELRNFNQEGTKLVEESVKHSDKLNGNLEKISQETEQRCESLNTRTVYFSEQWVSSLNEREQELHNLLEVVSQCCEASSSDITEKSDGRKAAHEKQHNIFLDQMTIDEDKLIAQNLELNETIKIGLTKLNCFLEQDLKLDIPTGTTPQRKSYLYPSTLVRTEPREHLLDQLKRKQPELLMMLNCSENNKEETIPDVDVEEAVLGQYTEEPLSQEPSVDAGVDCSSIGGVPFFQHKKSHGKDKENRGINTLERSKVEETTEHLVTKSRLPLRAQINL

[5] = Solubility in 0.1 M citrate at pH 4.0; assay type: physicochemical; conditions: 0.1 M citrate buffer
How it was run: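 Aqueous solubility measured on the free-base form in 0.1 M citrate, with an initial pH of 4.0.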

[6] = molecular target: Voltage-gated inwardly rectifying potassium channel KCNH2 (Homo sapiens, UniProt Q12809); test: Inhibition of hERG expressed in CHO cells by cell voltage clamp assay; assay type: toxicity, cell-based
[7] = molecular target: T1, Kinesin-like protein KIF11; test: Inhibition of KSP in KBV1 cells overexpressing Pgp; assay type: cell-based; how it was run: as §1
MDR1 [8] = test: Permeability across LLCPK1 cells expressing MDR1 gene; assay type: ADME, cell-based; conditions: human, LLC-PK1; read-out: permeability
How it was run: (§2)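 Monolayer transport assay in LLC-PK1 cells transfected with the human MDR1 gene. The efflux ratio is basolateral-to-apical over apical-to-basolateral transport. Passive permeability is reported in 10^-6 cm/s.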

MDR1 [9] = test: Efflux ratio of permeability from basolateral to apical over apical to basolateral side of the […] cell transfected with MDR1 by monolayer transport assay; assay type: ADME, cell-based; conditions: LLC-PK1; how it was run: as §2
[10] = molecular target: T1, Kinesin-like protein KIF11; test: Inhibition of KSP in KB31 cells; assay type: cell-based; how it was run: as §1

Sequence of Voltage-gated inwardly rectifying potassium channel KCNH2 (Q12809 whole entry): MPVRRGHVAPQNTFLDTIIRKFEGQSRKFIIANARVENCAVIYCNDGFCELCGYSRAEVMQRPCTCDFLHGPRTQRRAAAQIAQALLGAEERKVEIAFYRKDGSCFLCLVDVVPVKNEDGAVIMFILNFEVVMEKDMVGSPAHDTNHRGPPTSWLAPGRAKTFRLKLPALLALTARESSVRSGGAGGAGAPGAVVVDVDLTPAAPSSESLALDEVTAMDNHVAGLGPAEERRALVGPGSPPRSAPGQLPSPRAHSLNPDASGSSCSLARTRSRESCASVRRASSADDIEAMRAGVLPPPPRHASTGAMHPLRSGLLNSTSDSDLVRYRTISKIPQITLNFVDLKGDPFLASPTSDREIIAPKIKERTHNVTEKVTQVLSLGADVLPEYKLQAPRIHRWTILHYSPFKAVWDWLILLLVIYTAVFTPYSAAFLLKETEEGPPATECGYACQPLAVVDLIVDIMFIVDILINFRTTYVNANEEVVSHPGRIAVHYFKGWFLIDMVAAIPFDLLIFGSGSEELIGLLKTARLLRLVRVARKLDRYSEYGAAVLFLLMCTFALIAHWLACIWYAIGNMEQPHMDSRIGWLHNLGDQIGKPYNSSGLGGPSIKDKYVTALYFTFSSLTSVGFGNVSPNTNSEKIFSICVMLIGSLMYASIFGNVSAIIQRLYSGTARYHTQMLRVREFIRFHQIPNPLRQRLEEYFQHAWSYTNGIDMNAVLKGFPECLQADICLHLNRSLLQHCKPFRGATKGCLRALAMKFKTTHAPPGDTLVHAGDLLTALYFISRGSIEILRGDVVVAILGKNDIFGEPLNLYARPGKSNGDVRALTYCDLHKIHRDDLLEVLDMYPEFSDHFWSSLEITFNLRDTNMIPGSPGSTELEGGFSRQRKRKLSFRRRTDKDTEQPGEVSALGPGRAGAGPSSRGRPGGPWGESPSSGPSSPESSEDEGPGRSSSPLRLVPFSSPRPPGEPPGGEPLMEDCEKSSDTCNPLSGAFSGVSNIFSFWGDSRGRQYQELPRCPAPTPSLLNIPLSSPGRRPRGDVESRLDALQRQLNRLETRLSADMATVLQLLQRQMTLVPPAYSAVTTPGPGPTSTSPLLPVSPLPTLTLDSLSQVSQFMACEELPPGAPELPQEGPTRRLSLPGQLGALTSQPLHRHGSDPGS

| Structure (SMILES) | logP [1] | pKa [3] | IC50 [4] | solubility [5] | IC50 [7] | Papp (MDR1 [8]) | efflux ratio (MDR1 [9]) | IC50 [10] | selectivity ratio at 16 h [2] | IC50 [6] |
| --- | --- | --- | --- | --- | --- | --- | --- | --- | --- | --- |
| CCNCCC[C@@]1(c2ccccc2)C=C(c2cc(F)ccc2F)CN1C(=O)N(C)C | 1.6 | 10.7 | 0.0102 µM |  |  |  |  |  | > 135 |  |
| CN(C)C(=O)N1N=C(c2cc(F)ccc2F)C[C@@]1(CCCN)c1ccccc1 |  | 10.3 |  | > 12 mg/mL |  |  |  |  | 490 | 19.3 µM |
| CN(C)C(=O)N1CC(c2cc(F)ccc2F)=C[C@@]1(CCCNCCF)c1ccccc1 | 2.6 | 8.8 | 0.0102 µM |  |  |  |  |  | 32 |  |
| CN(C)C(=O)N1CC(c2cc(F)ccc2F)=C[C@@]1(CCCNCC(F)F)c1ccccc1 | 3.4 | 7 | 0.0121 µM |  |  |  |  |  | 3 |  |
| CN(C)C(=O)N1CC(c2cc(F)ccc2F)=C[C@@]1(CCCNCC(F)(F)F)c1ccccc1 | > 3.2 | 5.2 | 0.11 µM |  |  |  |  |  | 1 |  |

Further lines, with some results ahead:

| logP [1] | pKa [3] | IC50 [4] | solubility [5] | IC50 [7] | Papp (MDR1 [8]) | efflux ratio (MDR1 [9]) | IC50 [10] | Structure (SMILES) | selectivity ratio at 16 h [2] | IC50 [6] |
| --- | --- | --- | --- | --- | --- | --- | --- | --- | --- | --- |
| 1.1 | 10.3 | 0.0022 µM | > 12 mg/mL | 28 µM | 4 ×10⁻⁶ cm/s | 18.5 |  | CN(C)C(=O)N1CC(c2cc(F)ccc2F)=C[C@@]1(CCCN)c1ccccc1 | 1200 | 7.1 µM |
| 3.2 |  | 0.0052 µM | > 10 mg/mL | 0.123 µM | 38 ×10⁻⁶ cm/s | 2.5 | 0.024 µM | CN(C)C(=O)N1CC(c2cc(F)ccc2F)=C[C@@]1(CC[C@H](N)C(F)F)c1ccccc1 | 5 | 15.9 µM |
